Laboratory results reported in ChEMBL document CHEMBL2346560, “Structure and function of a potent lipopolysaccharide-binding antimicrobial and anti-inflammatory peptide” (J Med Chem, 2013).
≈ marks a conversion by molar mass, not a printed value. Calls of active or inactive are those of the source. The rule behind the calls is not given here. Bridge positions count the residues as written; N and C are the ends. Peptide text beside a SMILES is read from it.

What was measured:
Pseudomonas aeruginosa [1] = assay: Antibacterial activity against ampicillin, benzylpencillin-resistant Pseudomonas aeruginosa 08031205 after 16 hrs by broth dilution method; assay type: functional; conditions: Pseudomonas aeruginosa, 08031205, 16 h
How it was run: (§1)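 MIC read-out, reported in µg/mL with µM equivalents. Each value is the mean of three independent experiments, each run in duplicate.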

Escherichia coli [2] = assay: Bactericidal activity against Escherichia coli ATCC 25922 at 10 times MIC after 20 mins by colony counting assay (reference value: 79.3 CFU); assay type: functional
Escherichia coli [3] = assay: Antibacterial activity against Escherichia coli ATCC 25922 treated with water after 16 hrs by broth dilution method; assay type: functional; conditions: ATCC 25922, 16 h
How it was run: (§2)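 Salt sensitivity of the MIC. Peptide was tested in water, NaCl, CaCl2, MgCl2 or PBS (Na2HPO4-NaH2PO4, pH 7.4), with every salt at 150 mM. Values are means of three independent experiments, each run in duplicate.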

Bacillus subtilis = assay: Antibacterial activity against Bacillus subtilis 6633 treated with water after 16 hrs by broth dilution method; assay type: functional; conditions: Bacillus subtilis, 6633, 16 h; how it was run: as §2
RAW264.7 [4] = assay: Antiinflammatory activity in mouse RAW264.7 cells assessed as inhibition of LPS-induced IL6 production after 24 hrs by ELISA; assay type: functional, cell-based
How it was run: (§3)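 RAW 264.7 cells (2 × 10^5) were plated and allowed to adhere. They were given peptide (2.5, 5, 10, 20 µg/mL) with or without LPS (E. coli 055:B5, 20 ng/mL) for 24 h. Supernatant TNF-α, IL-6 and MCP-1 were measured by ELISA at A450. Controls were LPS alone and untreated cells. Mean ± SEM of three separate experiments.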

[5] = Toxicity in human RBC assessed as induction of hemolysis at 50 ug/mL after 30 mins relative to control; assay type: cell-based, Erythrocyte; conditions: red blood cells (RBC), read-out: Activity
How it was run: (§4)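 Human red blood cells incubated with peptide. Hemoglobin release read as absorbance at 540 nm and expressed against 1% Triton X-100 as positive control.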

[6] = Toxicity in human RBC assessed as induction of hemolysis at 12.5 ug/mL after 30 mins relative to control; assay type: cell-based, Erythrocyte; conditions: red blood cells (RBC), read-out: Activity; how it was run: as §4
Candida albicans [7] = assay: Antifungal activity against Candida albicans ATCC 2002 treated with MgCl2 after 16 hrs by broth dilution method; assay type: functional; conditions: ATCC 2002, 16 h; how it was run: as §2
Escherichia coli [8] = assay: Bactericidal activity against Escherichia coli ATCC 25922 at 5 times MIC after 120 mins by colony counting assay (reference value: 1868.3 CFU); assay type: functional
RAW264.7 [9] = assay: Antiinflammatory activity in mouse RAW264.7 cells assessed as inhibition of LPS-induced JNK1 expression preincubated for 1 hr prior to LPS-challenge measured after 3 hrs by Western blotting analysis; assay type: functional, cell-based
How it was run: (§5)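 RAW 264.7 cells (1 × 10^6/well) were serum-starved in RPMI-1640 for 16 h. They were pretreated with peptide (0, 5, 10, 20 µg/mL) for 1 h, then given LPS (E. coli 055:B5, 0 or 100 ng/mL) for 3 h. Cells were washed in ice-cold PBS, and cytoplasmic or nuclear fractions were blotted for TLR4, JNK, NF-κB p65 and β-actin. Control was LPS alone.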

Escherichia coli [10] = assay: Antibacterial activity against ampicillin, benzylpencillin-resistant Escherichia coli 08A866 after 16 hrs by broth dilution method; assay type: functional; conditions: 08A866, 16 h; how it was run: as §1
Staphylococcus aureus [11] = assay: Antibacterial activity against Staphylococcus aureus ATCC 2592 treated with water after 16 hrs by broth dilution method; assay type: functional; conditions: ATCC 2592, 16 h; how it was run: as §2
Staphylococcus aureus [12] = assay: Antibacterial activity against Staphylococcus aureus ATCC 2592 treated with CaCl2 after 16 hrs by broth dilution method; assay type: functional; conditions: ATCC 2592, 16 h; how it was run: as §2
Staphylococcus aureus [13] = assay: Antibacterial activity against Staphylococcus aureus ATCC 2592 treated with MgCl2 after 16 hrs by broth dilution method; assay type: functional; conditions: ATCC 2592, 16 h; how it was run: as §2
Pseudomonas aeruginosa [14] = assay: Antibacterial activity against Pseudomonas aeruginosa ATCC 27853 treated with CaCl2 after 16 hrs by broth dilution method; assay type: functional; conditions: ATCC 27853, 16 h; how it was run: as §2
Staphylococcus aureus [15] = assay: Antibacterial activity against Staphylococcus aureus ATCC 2592 treated with NaCl after 16 hrs by broth dilution method; assay type: functional; conditions: ATCC 2592, 16 h; how it was run: as §2
Escherichia coli [16] = assay: Bactericidal activity against Escherichia coli ATCC 25922 at 5 times MIC after 60 mins by colony counting assay (reference value: 296 CFU); assay type: functional
Escherichia coli [17] = assay: Bactericidal activity against Escherichia coli ATCC 25922 at 5 times MIC after 10 mins by colony counting assay (reference value: 58.3 CFU); assay type: functional
RAW264.7 [18] = assay: Antiinflammatory activity in mouse RAW264.7 cells assessed as inhibition of LPS-induced JNK2 expression at 10 to 20 ug/mL preincubated for 1 hr prior to LPS-challenge measured after 3 hrs by Western blotting analysis; assay type: functional, cell-based; how it was run: as §5
RAW264.7 [19] = assay: Cytotoxicity against mouse RAW264.7 cells at 50 ug/mL after 24 hrs by MTT assay relative to control; assay type: cell-based; conditions: raw264.7, 24 h
Escherichia coli [20] = assay: Bactericidal activity against Escherichia coli ATCC 25922 at 10 times MIC after 10 mins by colony counting assay (reference value: 58.3 CFU); assay type: functional
Escherichia coli [21] = assay: Antibacterial activity against ampicillin, benzylpencillin-resistant Escherichia coli 08A852 after 16 hrs by broth dilution method; assay type: functional; conditions: 08A852, 16 h; how it was run: as §1
Candida albicans [22] = assay: Antifungal activity against ampicillin, benzylpencillin-resistant Candida albicans 08030809 after 16 hrs by broth dilution method; assay type: functional; conditions: Candida albicans, 08030809, 16 h; how it was run: as §1
Escherichia coli [23] = assay: Antibacterial activity against Escherichia coli ATCC 25922 assessed as cell swelling after 30 mins by scanning electron microscopic analysis; assay type: functional, organism-based
How it was run: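 E. coli (about 2 × 10^7 CFU/mL) was exposed to peptide at 1 × MIC, 37 °C, 30 min, beside an untreated control. Cells were pelleted, fixed in 2.5% buffered glutaraldehyde (4 °C, 2 h), post-fixed in 1% osmium tetroxide (2 h), dehydrated through graded ethanol, frozen in tert-butyl alcohol and vacuum-dried, then imaged by SEM.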

RAW264.7 [24] = assay: Cytotoxicity against mouse RAW264.7 cells at 200 ug/mL after 24 hrs by MTT assay relative to control; assay type: cell-based; conditions: raw264.7, 24 h
Staphylococcus aureus [25] = assay: Antibacterial activity against ampicillin, benzylpencillin-resistant Staphylococcus aureus 08A875 after 16 hrs by broth dilution method; assay type: functional; conditions: 08A875, 16 h; how it was run: as §1
RAW264.7 [26] = assay: Cytotoxicity against mouse RAW264.7 cells at 100 ug/mL after 24 hrs by MTT assay relative to control; assay type: cell-based; conditions: raw264.7, 24 h
Staphylococcus aureus [27] = assay: Antibacterial activity against Staphylococcus aureus ATCC 2592 treated with PBS after 16 hrs by broth dilution method; assay type: functional; conditions: ATCC 2592, 16 h; how it was run: as §2
Pseudomonas aeruginosa [28] = assay: Antibacterial activity against Pseudomonas aeruginosa ATCC 27853 treated with water after 16 hrs by broth dilution method; assay type: functional; conditions: ATCC 27853, 16 h; how it was run: as §2
Candida albicans [29] = assay: Antifungal activity against Candida albicans ATCC 2002 after 16 hrs by broth dilution method; assay type: functional; conditions: ATCC 2002, 16 h; how it was run: as §1
RAW264.7 [30] = assay: Antiinflammatory activity in mouse RAW264.7 cells assessed as inhibition of LPS-induced IL6 production at 20 ug/mL after 24 hrs by ELISA relative to control; assay type: functional; conditions: RAW264.7, 24 h; how it was run: as §3
Escherichia coli [31] = assay: Bactericidal activity against Escherichia coli ATCC 25922 at 5 times MIC after 40 mins by colony counting assay (reference value: 131.7 CFU); assay type: functional
Pseudomonas aeruginosa [32] = assay: Antibacterial activity against Pseudomonas aeruginosa ATCC 27853 treated with PBS after 16 hrs by broth dilution method; assay type: functional; conditions: ATCC 27853, 16 h; how it was run: as §2

CC[C@H](C)[C@H](NC(=O)[C@H](Cc1cnc[nH]1)NC(=O)[C@H](CO)NC(=O)[C@@H](NC(=O)[C@@H](NC(=O)[C@@H](NC(=O)[C@@H](NC(=O)[C@H](CCCNC(=N)N)NC(=O)[C@H](CC(C)C)NC(=O)[C@H](CCCCN)NC(=O)[C@H](CCC(=O)O)NC(=O)[C@H](CCCCN)NC(=O)[C@H](CC(C)C)NC(=O)[C@H](CCCCN)NC(=O)[C@@H]1CSSC[C@H](NC(=O)[C@H](CCCCN)NC(=O)[C@@H](N)CCCNC(=N)N)C(=O)N[C@@H](CC(N)=O)C(=O)N[C@@H](Cc2ccccc2)C(=O)N[C@@H](CC(C)C)C(=O)N1)[C@@H](C)O)C(C)C)[C@@H](C)CC)[C@@H](C)O)C(=O)N[C@@H](CC(=O)O)C(=O)N[C@@H](CCCCN)C(=O)N[C@H](C(=O)N[C@@H](CC(C)C)C(=O)N[C@@H](CCCNC(=N)N)C(=O)N1CCC[C@H]1C(=O)N[C@@H](CCC(N)=O)C(=O)NCC(=O)O)C(C)C (H-RKCNFLCKLKEKLRTVITSHIDKVLRPQG-OH; disulfide 3-7)
MIC (Pseudomonas aeruginosa [1]): 2.74 µM (≈ 9.38 µg/mL) | CFU (Escherichia coli [2]): 0 | MIC (Escherichia coli [3]): 4.69 µg/mL (≈ 1.37 µM) | MIC (Bacillus subtilis): > 100 µg/mL | inhibition (RAW264.7 [4]): Dose-dependent effect | hemolysis at 0.5 h, 50 ug/mL [5]: 5.5% | hemolysis at 0.5 h, 12.5 ug/mL [6]: 2.5% | MIC (Candida albicans [7]): 2.35 µg/mL (≈ 0.686 µM) | CFU (Escherichia coli [8]): 0 | inhibition (RAW264.7 [9]): Dose-dependent effect | MIC (Escherichia coli [10]): 2.74 µM (≈ 9.38 µg/mL) | MIC (Staphylococcus aureus [11]): 9.38 µg/mL (≈ 2.74 µM) | MIC (Staphylococcus aureus [12]): 4.69 µg/mL (≈ 1.37 µM) | MIC (Staphylococcus aureus [13]): 9.38 µg/mL (≈ 2.74 µM) | MIC (Pseudomonas aeruginosa [14]): 18.8 µg/mL (≈ 5.48 µM) | MIC (Staphylococcus aureus [15]): 4.69 µg/mL (≈ 1.37 µM) | CFU (Escherichia coli [16]): 0 | CFU (Escherichia coli [17]): 10 | inhibition (RAW264.7 [18]): Active | Activity (RAW264.7 [19]): 2.7% | CFU (Escherichia coli [20]): 0 | MIC (Escherichia coli [21]): 1.37 µM (≈ 4.69 µg/mL) | MIC (Candida albicans [22]): 1.37 µM (≈ 4.69 µg/mL) | Activity (Escherichia coli [23]): Active | Activity (RAW264.7 [24]): 5.1% | MIC (Staphylococcus aureus [25]): 5.48 µM (≈ 18.8 µg/mL) | Activity (RAW264.7 [26]): 3.3% | MIC (Staphylococcus aureus [27]): 4.69 µg/mL (≈ 1.37 µM) | MIC (Pseudomonas aeruginosa [28]): 18.8 µg/mL (≈ 5.48 µM) | MIC (Candida albicans [29]): 1.37 µM (≈ 4.69 µg/mL) | inhibition at 20 µg/mL (RAW264.7 [30]): 86% | CFU (Escherichia coli [31]): 0 | MIC (Pseudomonas aeruginosa [32]): 9.38 µg/mL (≈ 2.74 µM)
